This note sets out measurements from ChEMBL document CHEMBL5338787, “Discovery of Novel Bruton's Tyrosine Kinase PROTACs with Enhanced Selectivity and Cellular Efficacy” (J Med Chem, 2023).

Common to all, as to assay type: cell-based
In assay [1] the target is Tyrosine-protein kinase HCK (Homo sapiens) (UniProt P08631). Description: Degradation of HCK in human TMD8 cells by measuring protein level at 111 nM for 6 hrs using label free proteomic analysis. In short, it runs like this:
(§1)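 TMD8 cells (2 × 10^6) given 111 nM or DMSO for 6 h in duplicate. Lysed in 5% SDS/50 mM TEAB pH 8.5. 200 μg protein reduced (10 mM DTT, 55 °C, 30 min), alkylated (50 mM iodoacetamide), S-Trap processed, then LC-MS/MS. Label-free matched-peptide quantitation against DMSO, human UniProt; Benjamini–Hochberg-corrected p-values.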

Assay [2] concerns the target Eukaryotic peptide chain release factor GTP-binding subunit ERF3A (Homo sapiens) (UniProt P15170). Description: Degradation of […] in human TMD8 cells by measuring protein level at 111 nM for 6 hrs using label free proteomic analysis. In short, it runs like this:
as §1

The target of assay [3] is Tyrosine-protein kinase SYK (Homo sapiens) (UniProt P43405). Kind of assay: Degradation of SYK in human TMD8 cells by measuring protein level at 111 nM for 6 hrs using label free proteomic analysis. In short, it runs like this:
as §1

Assay [4] concerns the target T1, Protein cereblon/Tyrosine-protein kinase BTK (Homo sapiens, UniProt Q06187+Q96SW2). Kind of assay: PROTAC activity at BTK/CRBN protein protein interaction in human Ramos cell assessed as degradation of BTK incubated for 17 hrs measured by Western blot analysis. In short, it runs like this:
(§2)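 Ramos or JeKo-1 cells (2 × 10^6 per well) were exposed for 17 h to 3000–0.15 nM PROTAC in 3-fold steps. Cells were lysed and analysed by western blot, with BTK normalised to β-actin. DC50 and Dmax come from the dose-response; DC50 is the mean ± SD of two independent experiments.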
(A western blot detects proteins with antibodies after separation by electrophoresis.)
Target sequence in this assay (Q06187 whole entry): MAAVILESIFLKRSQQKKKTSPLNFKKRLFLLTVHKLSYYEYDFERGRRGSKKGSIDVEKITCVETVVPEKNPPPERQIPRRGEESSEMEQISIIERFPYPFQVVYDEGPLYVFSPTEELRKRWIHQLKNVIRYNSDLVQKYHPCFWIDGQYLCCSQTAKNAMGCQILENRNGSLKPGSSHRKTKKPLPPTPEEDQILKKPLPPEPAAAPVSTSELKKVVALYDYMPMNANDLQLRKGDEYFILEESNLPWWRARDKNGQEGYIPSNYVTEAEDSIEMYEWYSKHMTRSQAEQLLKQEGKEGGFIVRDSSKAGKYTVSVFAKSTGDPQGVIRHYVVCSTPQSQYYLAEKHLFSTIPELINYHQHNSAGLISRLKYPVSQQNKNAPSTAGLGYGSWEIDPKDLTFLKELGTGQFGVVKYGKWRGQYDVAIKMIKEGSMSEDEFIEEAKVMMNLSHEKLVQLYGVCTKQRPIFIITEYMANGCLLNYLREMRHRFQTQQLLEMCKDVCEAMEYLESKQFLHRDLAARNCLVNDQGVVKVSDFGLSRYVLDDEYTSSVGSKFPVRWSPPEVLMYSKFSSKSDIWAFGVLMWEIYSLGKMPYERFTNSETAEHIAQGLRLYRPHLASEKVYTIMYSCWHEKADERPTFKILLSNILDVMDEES
Target sequence in this assay (Q96SW2 whole entry): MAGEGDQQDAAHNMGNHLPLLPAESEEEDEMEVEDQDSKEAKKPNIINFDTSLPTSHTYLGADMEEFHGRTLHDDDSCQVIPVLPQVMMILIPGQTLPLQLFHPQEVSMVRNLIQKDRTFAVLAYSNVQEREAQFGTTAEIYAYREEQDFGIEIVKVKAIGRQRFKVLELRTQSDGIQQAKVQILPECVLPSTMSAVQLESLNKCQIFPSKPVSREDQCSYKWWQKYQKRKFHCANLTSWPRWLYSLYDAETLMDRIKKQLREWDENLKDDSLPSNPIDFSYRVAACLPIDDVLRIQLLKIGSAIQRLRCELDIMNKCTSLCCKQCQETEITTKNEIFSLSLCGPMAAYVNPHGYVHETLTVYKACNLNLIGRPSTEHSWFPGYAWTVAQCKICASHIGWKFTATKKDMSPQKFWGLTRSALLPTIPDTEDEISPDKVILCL

The target in assay [5] is Zinc finger protein Aiolos (Homo sapiens) (UniProt Q9UKT9). Description: Degradation of IKZF3 in human TMD8 cells by measuring protein level at 111 nM for 6 hrs using label free proteomic analysis. In short, it runs like this:
as §1

For assay [6], the target named is Tyrosine-protein kinase FRK (Homo sapiens) (UniProt P42685). Description: Degradation of FRK in human TMD8 cells by measuring protein level at 111 nM for 6 hrs using label free proteomic analysis. In short, it runs like this: as §1
The target of assay [7] is Non-receptor tyrosine-protein kinase TYK2 (Homo sapiens) (UniProt P29597). Kind of assay: Degradation of TYK2 in human TMD8 cells by measuring protein level at 111 nM for 6 hrs using label free proteomic analysis. A digest of the protocol:
as §1

For assay [8], the target named is Tyrosine-protein kinase Lyn (Homo sapiens) (UniProt P07948). Description: Degradation of LYN in human TMD8 cells by measuring protein level at 111 nM for 6 hrs using label free proteomic analysis. In short, it runs like this:
as §1

Assay [9] deals with DNA-binding protein Ikaros (Homo sapiens) (UniProt Q13422). Description: Degradation of IKZF1 in human TMD8 cells by measuring protein level at 111 nM for 6 hrs using label free proteomic analysis. A digest of the protocol: as §1
Assay [10] deals with Tyrosine-protein kinase BTK (Homo sapiens, UniProt Q06187). Description: Degradation of BTK in human TMD8 cells by measuring protein level at 111 nM for 6 hrs using label free proteomic analysis. A digest of the protocol: as §1
Tyrosine-protein kinase BTK, sequence (Q06187 whole entry): as the sequence (Q06187 whole entry) above
The target in assay [11] is T1, Protein cereblon/Tyrosine-protein kinase BTK. Kind of assay: PROTAC activity at BTK/CRBN protein protein interaction in human Ramos cell assessed as degradation of BTK incubated for 17 hrs measured by Western blot analysis relative to control. In short, it runs like this: as §2
Assay [12] has as its target Tyrosine-protein kinase Fes/Fps (Homo sapiens) (UniProt P07332). Description: Degradation of Fes/Fps in human TMD8 cells by measuring protein level at 111 nM for 6 hrs using label free proteomic analysis. In short, it runs like this: as §1
Assay [13] has as its target Tyrosine-protein kinase CSK (Homo sapiens) (UniProt P41240). Kind of assay: Degradation of CSK in human TMD8 cells by measuring protein level at 111 nM for 6 hrs using label free proteomic analysis. In short, it runs like this:
as §1

Assay [14] has as its target T1, Protein cereblon/Tyrosine-protein kinase BTK. Kind of assay: PROTAC activity at BTK/CRBN protein protein interaction in human JeKo-1 cell assessed as degradation of BTK incubated for 17 hrs measured by Western blot analysis. In short, it runs like this:
as §2
Target sequence in this assay (Q06187 whole entry): as above
Target sequence in this assay (Q96SW2 whole entry): as the sequence (Q96SW2 whole entry) above

Assay [15] concerns the target T2, Tyrosine-protein kinase BAZ1B (Homo sapiens) (UniProt Q9UIG0).
T2 sequence (whole entry): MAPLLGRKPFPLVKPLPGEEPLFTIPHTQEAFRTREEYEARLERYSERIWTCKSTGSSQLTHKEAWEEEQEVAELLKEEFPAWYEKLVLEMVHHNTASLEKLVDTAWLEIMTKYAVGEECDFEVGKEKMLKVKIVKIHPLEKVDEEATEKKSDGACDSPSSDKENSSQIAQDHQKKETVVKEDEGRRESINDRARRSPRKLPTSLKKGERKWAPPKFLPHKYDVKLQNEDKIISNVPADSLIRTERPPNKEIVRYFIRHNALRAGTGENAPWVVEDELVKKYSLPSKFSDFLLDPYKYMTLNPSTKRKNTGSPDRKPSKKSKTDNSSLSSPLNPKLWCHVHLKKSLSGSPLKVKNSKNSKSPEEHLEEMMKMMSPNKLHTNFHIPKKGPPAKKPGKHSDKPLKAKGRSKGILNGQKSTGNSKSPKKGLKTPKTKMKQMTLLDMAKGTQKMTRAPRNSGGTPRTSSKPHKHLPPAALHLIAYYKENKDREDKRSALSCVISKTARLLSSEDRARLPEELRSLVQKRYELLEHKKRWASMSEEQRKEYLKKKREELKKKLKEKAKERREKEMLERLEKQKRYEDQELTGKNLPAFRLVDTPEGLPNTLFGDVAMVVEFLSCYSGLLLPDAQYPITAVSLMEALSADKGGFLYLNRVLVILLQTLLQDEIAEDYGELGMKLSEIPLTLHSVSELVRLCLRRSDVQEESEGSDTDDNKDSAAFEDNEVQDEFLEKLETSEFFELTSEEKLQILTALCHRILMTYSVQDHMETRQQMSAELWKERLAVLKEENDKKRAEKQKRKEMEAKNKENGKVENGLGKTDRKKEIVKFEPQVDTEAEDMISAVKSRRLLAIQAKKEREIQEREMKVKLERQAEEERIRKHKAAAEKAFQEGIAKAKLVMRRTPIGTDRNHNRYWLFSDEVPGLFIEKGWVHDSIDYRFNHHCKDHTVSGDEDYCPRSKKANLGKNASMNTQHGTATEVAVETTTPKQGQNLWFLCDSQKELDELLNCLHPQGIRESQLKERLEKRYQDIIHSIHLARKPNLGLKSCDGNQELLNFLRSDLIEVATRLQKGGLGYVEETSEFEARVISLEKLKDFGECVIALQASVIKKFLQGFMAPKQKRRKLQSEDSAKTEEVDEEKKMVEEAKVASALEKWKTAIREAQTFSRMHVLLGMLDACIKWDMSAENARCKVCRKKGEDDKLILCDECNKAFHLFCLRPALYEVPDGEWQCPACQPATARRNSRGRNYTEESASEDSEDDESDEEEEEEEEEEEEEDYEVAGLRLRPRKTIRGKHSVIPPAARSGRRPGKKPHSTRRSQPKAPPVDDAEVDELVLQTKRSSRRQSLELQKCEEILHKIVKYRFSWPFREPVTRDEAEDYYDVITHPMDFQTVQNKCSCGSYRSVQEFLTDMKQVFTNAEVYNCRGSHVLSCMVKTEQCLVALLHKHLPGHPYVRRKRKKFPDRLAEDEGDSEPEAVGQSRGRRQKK
Description: Degradation of BAZ1B in human TMD8 cells by measuring protein level at 111 nM for 6 hrs using label free proteomic analysis. A digest of the protocol:
as §1

SMILES strings stand for the structures. Calls of active or inactive are those of the source. The calls are words filed in the database; no cut-off is given here.

Tyrosine-protein kinase Lyn (Homo sapiens), sequence (P07948 2-512 limits assumed): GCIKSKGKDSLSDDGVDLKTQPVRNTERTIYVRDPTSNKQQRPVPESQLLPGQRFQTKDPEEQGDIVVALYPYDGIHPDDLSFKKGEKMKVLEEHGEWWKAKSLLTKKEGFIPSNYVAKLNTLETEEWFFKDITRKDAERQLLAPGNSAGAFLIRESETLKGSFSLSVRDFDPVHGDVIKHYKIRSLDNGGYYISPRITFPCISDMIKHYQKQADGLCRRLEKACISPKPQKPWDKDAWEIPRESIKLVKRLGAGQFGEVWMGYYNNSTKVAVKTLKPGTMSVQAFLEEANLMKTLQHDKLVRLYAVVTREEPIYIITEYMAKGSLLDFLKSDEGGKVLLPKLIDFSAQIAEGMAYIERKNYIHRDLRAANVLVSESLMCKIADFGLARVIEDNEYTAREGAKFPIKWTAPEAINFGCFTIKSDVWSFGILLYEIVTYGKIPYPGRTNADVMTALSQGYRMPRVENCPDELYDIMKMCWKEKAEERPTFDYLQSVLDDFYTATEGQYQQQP
Zinc finger protein Aiolos (Homo sapiens), sequence (Q9UKT9 whole entry): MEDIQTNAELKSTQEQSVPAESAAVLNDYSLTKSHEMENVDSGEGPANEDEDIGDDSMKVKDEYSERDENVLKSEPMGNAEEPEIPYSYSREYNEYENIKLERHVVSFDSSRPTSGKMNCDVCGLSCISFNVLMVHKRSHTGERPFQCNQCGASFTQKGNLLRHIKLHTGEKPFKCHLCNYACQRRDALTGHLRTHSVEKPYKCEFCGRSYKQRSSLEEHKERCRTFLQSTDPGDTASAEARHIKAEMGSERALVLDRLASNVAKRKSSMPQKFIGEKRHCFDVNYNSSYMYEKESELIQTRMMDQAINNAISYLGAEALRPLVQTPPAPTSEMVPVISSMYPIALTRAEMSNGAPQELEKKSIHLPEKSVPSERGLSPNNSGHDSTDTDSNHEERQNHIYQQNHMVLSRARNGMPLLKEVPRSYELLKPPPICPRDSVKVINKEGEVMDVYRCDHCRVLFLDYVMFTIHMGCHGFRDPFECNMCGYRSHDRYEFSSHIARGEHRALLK
Tyrosine-protein kinase HCK (Homo sapiens), sequence (P08631 2-526 limits assumed): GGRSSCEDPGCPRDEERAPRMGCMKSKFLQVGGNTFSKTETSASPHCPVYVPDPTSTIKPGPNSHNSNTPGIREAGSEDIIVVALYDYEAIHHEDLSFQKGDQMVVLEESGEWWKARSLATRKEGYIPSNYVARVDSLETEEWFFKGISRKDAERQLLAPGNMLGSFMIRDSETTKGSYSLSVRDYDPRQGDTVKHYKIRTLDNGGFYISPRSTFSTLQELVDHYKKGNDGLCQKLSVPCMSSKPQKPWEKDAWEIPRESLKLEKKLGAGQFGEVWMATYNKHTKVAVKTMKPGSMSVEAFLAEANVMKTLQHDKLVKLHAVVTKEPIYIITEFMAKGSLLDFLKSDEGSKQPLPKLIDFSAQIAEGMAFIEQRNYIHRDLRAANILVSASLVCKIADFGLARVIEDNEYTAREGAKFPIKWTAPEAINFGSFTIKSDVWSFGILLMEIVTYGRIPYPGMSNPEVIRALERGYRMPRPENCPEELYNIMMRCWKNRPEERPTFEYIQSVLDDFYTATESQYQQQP
Tyrosine-protein kinase CSK (Homo sapiens), sequence (P41240 2-450 limits assumed): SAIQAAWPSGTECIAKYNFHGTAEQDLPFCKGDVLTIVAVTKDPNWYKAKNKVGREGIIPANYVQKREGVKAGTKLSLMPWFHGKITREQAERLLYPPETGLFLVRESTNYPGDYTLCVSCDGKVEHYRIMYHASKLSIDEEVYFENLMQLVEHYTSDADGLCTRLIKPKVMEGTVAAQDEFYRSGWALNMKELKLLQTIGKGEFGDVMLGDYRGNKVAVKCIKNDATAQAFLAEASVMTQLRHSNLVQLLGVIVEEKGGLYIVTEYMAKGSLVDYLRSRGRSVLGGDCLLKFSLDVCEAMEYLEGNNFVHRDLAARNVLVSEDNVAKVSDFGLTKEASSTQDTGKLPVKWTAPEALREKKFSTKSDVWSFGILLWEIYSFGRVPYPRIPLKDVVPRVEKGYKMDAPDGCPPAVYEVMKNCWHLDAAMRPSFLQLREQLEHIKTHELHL
Tyrosine-protein kinase Fes/Fps (Homo sapiens), sequence (P07332 whole entry): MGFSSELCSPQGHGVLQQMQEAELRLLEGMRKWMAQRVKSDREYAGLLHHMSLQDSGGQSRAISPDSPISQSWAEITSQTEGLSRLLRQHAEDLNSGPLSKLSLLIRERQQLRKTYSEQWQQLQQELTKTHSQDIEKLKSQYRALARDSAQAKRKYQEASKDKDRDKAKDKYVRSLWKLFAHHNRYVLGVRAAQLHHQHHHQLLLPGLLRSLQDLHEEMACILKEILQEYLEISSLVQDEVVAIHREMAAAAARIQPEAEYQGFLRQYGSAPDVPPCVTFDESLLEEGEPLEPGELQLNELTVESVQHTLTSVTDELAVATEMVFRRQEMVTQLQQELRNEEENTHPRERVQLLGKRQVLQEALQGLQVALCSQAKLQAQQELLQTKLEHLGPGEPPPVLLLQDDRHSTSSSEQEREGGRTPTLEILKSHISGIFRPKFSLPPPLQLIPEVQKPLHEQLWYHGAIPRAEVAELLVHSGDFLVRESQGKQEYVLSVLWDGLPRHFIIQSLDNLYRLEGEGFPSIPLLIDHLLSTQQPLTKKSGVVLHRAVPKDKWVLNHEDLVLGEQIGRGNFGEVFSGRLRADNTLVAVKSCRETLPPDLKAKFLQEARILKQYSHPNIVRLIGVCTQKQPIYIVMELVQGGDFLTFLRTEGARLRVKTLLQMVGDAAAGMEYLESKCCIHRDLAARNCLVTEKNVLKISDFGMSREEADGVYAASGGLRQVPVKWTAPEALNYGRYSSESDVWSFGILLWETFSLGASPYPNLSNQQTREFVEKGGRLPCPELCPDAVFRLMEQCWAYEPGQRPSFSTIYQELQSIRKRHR
Eukaryotic peptide chain release factor GTP-binding subunit ERF3A (Homo sapiens), sequence (P15170 whole entry): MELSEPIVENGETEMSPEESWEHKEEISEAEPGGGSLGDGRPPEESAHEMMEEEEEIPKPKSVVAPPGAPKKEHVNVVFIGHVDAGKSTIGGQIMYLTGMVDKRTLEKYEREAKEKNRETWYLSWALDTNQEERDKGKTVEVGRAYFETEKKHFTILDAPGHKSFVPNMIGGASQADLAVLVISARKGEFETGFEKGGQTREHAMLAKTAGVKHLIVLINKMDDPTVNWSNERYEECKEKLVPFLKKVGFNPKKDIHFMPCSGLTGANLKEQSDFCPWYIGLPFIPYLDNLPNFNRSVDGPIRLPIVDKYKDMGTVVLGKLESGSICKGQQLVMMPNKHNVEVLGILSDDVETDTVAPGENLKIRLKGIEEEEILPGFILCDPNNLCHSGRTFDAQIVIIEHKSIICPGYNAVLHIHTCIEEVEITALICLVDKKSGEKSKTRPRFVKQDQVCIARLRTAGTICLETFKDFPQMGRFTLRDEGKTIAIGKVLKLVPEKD

For the compound `C[C@H]1CN(C(=O)COc2cccc3c2C(=O)N(C2CCC(=O)NC2=O)C3=O)CCN1c1ccc(Nc2cc(-c3ccnc(N4CCn5c(cc6c5CC(C)(C)C6)C4=O)c3CO)cn(C)c2=O)nc1` (stereo not given in full), the result in assay [1], in assay [2], in assay [3], in [5], in [6] and in assay [7] was inactive. Further, the outcome in assay [8], in [9], in assay [12], in [13] and in assay [15] was inactive. Further, the half-maximal degradation concentration (DC50) turned out to be 1.7 nM in [4] and 3.1 nM in assay [14]. Further, in [10], the outcome was Active. Further, in [11], the Emax stood at 96.2%.

`C[C@H]1CN(C(=O)CNc2cccc3c2C(=O)N(C2CCC(=O)NC2=O)C3=O)CCN1c1ccc(Nc2cc(-c3ccnc(N4CCn5c(cc6c5CC(C)(C)C6)C4=O)c3CO)cn(C)c2=O)nc1` (stereo not given in full): the result in [1], in assay [2], in assay [3], in assay [6], in [7] and in assay [8] was inactive. Moreover, the outcome in assay [12], in assay [13] and in assay [15] was inactive. The DC50 stood at 0.5 nM in assay [4] and 0.6 nM in assay [14]. Also, the result in [5], in assay [9] and in assay [10] was Active. Further, in assay [11], the Emax came to 97.1%.

In general, DC50 refers to the concentration at which degradation of the target reaches its halfway point. As a reminder, the Emax is the size of the effect at its maximum, as opposed to the concentration needed.
